Experimental data: ChEMBL document CHEMBL3593171, “Characterization of l-Digitoxosyl-phenanthroviridin from Streptomyces venezuelae ISP5230” (2015)

Assay: Cytotoxicity against human NCI60 cells by NCI protocol based assay
Assay type: functional
Method in brief: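 NCI-60 human tumour cell line panel run per the NCI protocol, with ethanol used as solvent in place of DMSO. Single-dose screen at 10 μM first, then five-dose assay from 10 nM to 100 μM at log10 intervals. Percent growth was plotted against concentration for each cell line, and GI50, TGI and LC50 were calculated from the dose–response curves.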

Structure (SMILES) | GI50 | LC50 | TGI
Cc1cc(O)c2c(c1)[C@@H]1OC(=O)[C@H]([C@H](C)O)N1C1=C2C(=O)c2cccc(O[C@H]3C[C@@H](O)[C@@H](O)[C@H](C)O3)c2C1=O [JADOMYCIN T] | 1.35 µM | 6.5 µM | 3.02 µM
Cc1cc(O)c2c3c(ncc2c1)C(=O)c1c(O[C@H]2C[C@@H](O)[C@@H](O)[C@H](C)O2)cccc1C3=O | 2.14 µM | 18.2 µM | 5.75 µM
CCCC1C(=O)OC2c3cc(C)cc(O)c3C3=C(C(=O)c4c(O[C@H]5C[C@@H](O)[C@@H](O)[C@H](C)O5)cccc4C3=O)N12 (stereo partly drawn) | 4.79 µM | 19 µM | 10 µM
CC(=O)O[C@@H]1[C@@H](OC(C)=O)[C@H](C)O[C@@H](n2cc(COC[C@H]3C(=O)OC4c5cc(C)cc(O)c5C5=C(C(=O)c6c(O[C@H]7C[C@@H](O)[C@@H](O)[C@H](C)O7)cccc6C5=O)N43)nn2)[C@@H]1OC(C)=O (stereo partly drawn) | 3.1 µM | 11.6 µM | 6.8 µM
CCCCC1C(=O)OC2c3cc(C)cc(O)c3C3=C(C(=O)c4c(O[C@H]5C[C@@H](O)[C@@H](O)[C@H](C)O5)cccc4C3=O)N12 (stereo partly drawn) | 3.89 µM | 18 µM | 8.7 µM
Cc1cc(O)c2c(c1)C1OC(=O)[C@H](COCc3cn(Cc4ccccc4)nn3)N1C1=C2C(=O)c2cccc(O[C@H]3C[C@@H](O)[C@@H](O)[C@H](C)O3)c2C1=O (stereo partly drawn) | 6.1 µM | 14.9 µM | 11.9 µM
Cc1cc(O)c2c(c1)[C@@H]1OC(=O)CN1C1=C2C(=O)c2cccc(O[C@H]3C[C@@H](O)[C@@H](O)[C@H](C)O3)c2C1=O [JADOMYCIN G] | 1.68 µM | 38.5 µM | 9.6 µM
CC(=O)OC[C@@H]1O[C@@H](n2cc(COC[C@H]3C(=O)OC4c5cc(C)cc(O)c5C5=C(C(=O)c6c(O[C@H]7C[C@@H](O)[C@@H](O)[C@H](C)O7)cccc6C5=O)N43)nn2)[C@H](OC(C)=O)[C@H](OC(C)=O)[C@H]1OC(C)=O (stereo partly drawn) | 3.7 µM | 10.9 µM | 6.6 µM
Cc1cc(O)c2c(c1)[C@@H]1OC(=O)[C@H](CC(C)C)N1C1=C2C(=O)c2cccc(O[C@H]3C[C@@H](O)[C@@H](O)[C@H](C)O3)c2C1=O [JADOMYCIN L] | 1.82 µM | 9.3 µM | 4.1 µM
CC(=O)O[C@H]1O[C@@H](n2cc(COC[C@H]3C(=O)OC4c5cc(C)cc(O)c5C5=C(C(=O)c6c(O[C@H]7C[C@@H](O)[C@@H](O)[C@H](C)O7)cccc6C5=O)N43)nn2)[C@@H](OC(C)=O)[C@@H](OC(C)=O)[C@@H]1OC(C)=O (stereo partly drawn) | 3.5 µM | 11.8 µM | 7.2 µM
CC(=O)O[C@@H]1[C@@H](OC(C)=O)[C@H](C)O[C@H](n2cc(COC[C@H]3C(=O)OC4c5cc(C)cc(O)c5C5=C(C(=O)c6c(O[C@H]7C[C@@H](O)[C@@H](O)[C@H](C)O7)cccc6C5=O)N43)nn2)[C@@H]1OC(C)=O (stereo partly drawn) | 3.1 µM | 9.8 µM | 6.3 µM
